From ChEMBL document CHEMBL1124171, “Ergolines as selective 5-HT1 agonists” (J Med Chem, 1988)

Columns and labels:
[1] = tested on: Rattus norvegicus; assay: Decreased accumulation of 5-hydroxytryptophan after decarboxylase inhibition in the hypothalamus of rat at a dose 0.01mg/Kg, sc; assay type: functional, organism-based
Method in brief: (§1)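 Male Wistar rats (~150 g) got drug sc in dilute HCl. NSD 1015 (100 mg/kg, ip) was given 30 min after drug and 30 min before decapitation. Hypothalamic 5-HTP was measured by LC with electrochemical detection. Results are mean ± SE, five rats per treated group and six controls; significance at P < 0.01.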

[2] = tested on: Rattus norvegicus; assay: Effect of Metergoline on the elevation of serum corticosterone, after sc administration (0.3 mg/kg) Metergoline pretreament; assay type: functional, organism-based
Method in brief: (§2)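 Male Wistar rats (~150 g) received metergoline (3 mg/kg, ip) or no pretreatment. Drug was given sc in dilute HCl 1 h later, and rats were decapitated 1 h after that. Serum corticosterone was determined spectrofluorometrically. Results are mean ± SE, five rats/group, P < 0.05 versus the corresponding control.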

[3] = tested on: Rattus norvegicus; assay: Decreased accumulation of 5-hydroxytryptophan after decarboxylase inhibition in the hypothalamus of rat at a dose 0.3 mg/Kg, sc; assay type: functional, organism-based; method in brief: as §1
[4] = tested on: Rattus norvegicus; assay: Effect on homovanillic acid concentration in rat striatum, after 0.1 mg/kg sc administration; assay type: functional; details: route subcutaneous
Method in brief: (§3)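 Male Wistar rats (~150 g) were given drug or apomorphine HCl sc and decapitated 1 h later. Striatal DOPAC and HVA were quantified by LC with electrochemical detection. Results are mean ± SE, five rats/group, P < 0.05.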

[5] = tested on: Rattus norvegicus; assay: Effect on serotonin in rat whole brain, after sc administration (1 mg/kg dose) (experiment 1); assay type: functional, organism-based
[6] = tested on: Rattus norvegicus; assay: Effect on homovanillic acid concentration in rat striatum, after 0.3 mg/kg sc administration; assay type: functional; details: route subcutaneous; method in brief: as §3
[7] = tested on: Rattus norvegicus; assay: Effect of Metergoline on the elevation of serum corticosterone, after sc administration (0.1 mg/kg) No pretreatment; assay type: functional, organism-based; method in brief: as §2
[8] = tested on: Rattus norvegicus; assay: Effect on serotonin in rat whole brain, after sc administration (0 mg/kg dose) (experiment 1); assay type: functional, organism-based
Method in brief: (§4)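 Drug was given sc in dilute HCl to male Wistar rats (~150 g), with decapitation 1 h later. Whole brains were frozen on dry ice and held at −15 °C. […] Results are mean ± SE, five rats/group, P < 0.05 versus vehicle control.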

[9] = tested on: Rattus norvegicus; assay: Effect on serum corticosterone in serum of rats after sc administration (0 mg/kg dose) (experiment 1); assay type: functional, organism-based
Method in brief: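 Male Wistar rats (~150 g) housed at 24 °C with lights 7 a.m.–7 p.m. Compound in dilute HCl given sc 1 h before decapitation. Serum corticosterone measured spectrofluorometrically, μg/100 mL. Five rats per group, mean ± SE. Significance set at P < 0.05 versus the vehicle control.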

[10] = tested on: Rattus norvegicus; assay: Effect on serotonin in rat whole brain, after sc administration (0.03 mg/kg dose) (experiment 2); assay type: functional, organism-based
[11] = tested on: Rattus norvegicus; assay: Effect on homovanillic acid concentration in rat striatum, after 0.03 mg/kg sc administration; assay type: functional; details: route subcutaneous; method in brief: as §3
[12] = tested on: Rattus norvegicus; assay: Minimum effective dose required to increase (MED) corticosterone in rat serum, sc; assay type: functional; details: read-out: MED
Method in brief: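 Male Wistar rats (~150 g). Compound in dilute HCl given sc at graded doses 1 h before decapitation. Whole-brain 5-HIAA measured by LC with electrochemical detection; serum corticosterone measured spectrofluorometrically. Minimum effective dose is the lowest dose giving a significant difference from control (P < 0.05).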

[13] = tested on: Rattus norvegicus; assay: Effect of Metergoline on the elevation of serum corticosterone, after sc administration (0.03 mg/kg) No pretreatment; assay type: functional, organism-based; method in brief: as §2
[14] = tested on: Rattus norvegicus; assay: Effect on concentrations of serotonin in rat brain hypothalamus after 0.3 mg/kg sc administration; assay type: functional, organism-based; parameters: dose 0.3 mg/kg
Method in brief: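 Male Wistar rats (~150 g) were injected sc with drug in dilute HCl and decapitated 1 h later. Hypothalamus and striatum were dissected and frozen on dry ice. […] Results are mean ± SE, five rats/group, P < 0.05.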

[15] = species: Rattus norvegicus; assay: Effect of […] on the elevation of serum corticosterone at a dose 100 ug/mL PCPA pretreated; assay type: functional, organism-based
Method in brief: (§5)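 Rats got p-chlorophenylalanine (300 mg/kg, ip) or no pretreatment. 24 h later, drug (0.3 mg/kg, sc, dilute HCl) or p-chloroamphetamine HCl (2.5 mg/kg, ip) was given, and rats were killed 1 h after. Serum corticosterone was measured spectrofluorometrically. Results are mean ± SE, five male Wistar rats/group.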

[16] = biological target: Serotonin 2 (5-HT2) receptor (Rattus norvegicus, UniProt P30994+P08909+P14842); assay: Binding affinity at 5-hydroxytryptamine 2 receptor from rat frontal cortex homogenates by [3H]-spiperone displacement.; assay type: tissue-based
[17] = tested on: Rattus norvegicus; assay: Effect on serotonin in rat whole brain, after sc administration (0.1 mg/kg dose) (experiment 1); assay type: functional, organism-based
[18] = tested on: Rattus norvegicus; assay: Effect on 5-hydroxyindoleacetic acid in rat whole brain, after sc administration (0.03 mg/kg dose) (experiment 1); assay type: functional, organism-based; method in brief: as §4
[19] = species: Rattus norvegicus; assay: Effect of fluoxetine on the elevation of serum corticosterone, Fluoxetine pretreament; assay type: functional, organism-based
Method in brief: as §5, with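 “fluoxetine HCl (10” for “p-chlorophenylalanine (300”, “16” for “24”, “with decapitation” for “and rats were killed”, “rats/group, P < 0.05.” for “rats/group.”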

[20] = tested on: Rattus norvegicus; assay: Effect on serotonin in rat whole brain, after sc administration (0.3 mg/kg dose) (experiment 1); assay type: functional, organism-based
[21] = tested on: Rattus norvegicus; assay: Effect on 5-hydroxyindoleacetic acid in rat whole brain, after sc administration (1 mg/kg dose) (experiment 1); assay type: functional, organism-based; method in brief: as §4
[22] = tested on: Rattus norvegicus; assay: Effect of Metergoline on the elevation of serum corticosterone, after sc administration (0 mg/kg) No pretreatment; assay type: functional, organism-based; method in brief: as §2
[23] = tested on: Rattus norvegicus; assay: Effect of Metergoline on the elevation of serum corticosterone, after sc administration (0.03 mg/kg) Metergoline pretreament; assay type: functional, organism-based; method in brief: as §2
[24] = tested on: Rattus norvegicus; assay: Effect on 3,4-dihydroxyphenylacetic acid concentration in rat striatum, after 0.1 mg/kg sc administration; assay type: functional; details: route subcutaneous; method in brief: as §3

For C[C@@H]1C=C2c3cccc4c3[C@@H](CN4)C[C@H]2N(C)C1, the Concentration [1] was 1.64 nM/g, the Serum corticosterone [2] was 50.2 µg/mL and the Concentration [3] was 0.71 nM/g. For the same compound, the Homovanillic acid concentration [4] was 3.65 nM/g, the Concentration [5] was 3.02 nM/g and the Homovanillic acid concentration [6] was 3.27 nM/g. For the same compound, the Serum corticosterone [7] was 33.8 µg/mL, the Concentration [8] was 2.32 nM/g and the Concentration [9] was 4.3 nM/g. The Concentration [10] was 2.77 nM/g, the Homovanillic acid concentration [11] was 2.89 nM/g and the minimal effective dose [12] was 0.1 mg/kg. It also gave a Serum corticosterone [13] of 6.5 µg/mL, a Concentration [14] of 4.78 mg/kg and a Serum corticosterone [15] of 42 µg/mL. For the same compound, the IC50 [16] was 1665 nM, the Concentration [17] was 2.59 nM/g and the Concentration [18] was 1.52 nM/g. For the same compound, the Serum corticosterone [19] was under 61.2 µg/mL, the Concentration [20] was 2.95 nM/g and the Concentration [21] was 1.47 nM/g. The Serum corticosterone [22] was 4.3 µg/mL, the Serum corticosterone [23] was 22.1 µg/mL and the DOPAC concentration [24] was 4.44 nM/g.
